According to ChEMBL document CHEMBL1130227, “(S)-homo-AMPA, a specific agonist at the mGlu6 subtype of metabotropic glutamic acid receptors” (J Med Chem, 1997):

Legend:
[1] = molecular target: Metabotropic glutamate receptor 6 (Rattus norvegicus, UniProt P35349); assay: Effect on Metabotropic glutamate receptor 6
Summary of the method: (§1)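 Stably transfected CHO cells (mGlu3, mGlu4a or mGlu6) incubated 10 min in PBS with ligand, 10 μM forskolin and 1 mM IBMX. cAMP measured by RIA; agonism taken as percent decrease of forskolin-induced cAMP versus control. For antagonism, 20 min preincubation with ligand in PBS/1 mM IBMX, then 10 min with ligand plus 30 μM (S)-Glu, forskolin and IBMX. EC50 ± SEM from at least two independent experiments in triplicate.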

[2] = molecular target: Metabotropic glutamate receptor 4 (Rattus norvegicus, UniProt P31423); assay: Effect on Metabotropic glutamate receptor 4; summary of the method: as §1
[3] = molecular target: Metabotropic glutamate receptor 1 (Rattus norvegicus, UniProt P23385); assay: Effect on Metabotropic glutamate receptor 1
Summary of the method: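 CHO cells stably expressing mGlu1a, plated two days before assay and labelled with [3H]inositol (2 μCi/mL) for 24 h. Ligand given in PBS–LiCl for 20 min; read-out is 3H mono-, bis- and tris-inositol phosphates separated by ion exchange, expressed as fold increase over control. For antagonism, a 20 min ligand preincubation was followed by ligand plus 30 μM (S)-Glu. At least two experiments, each in triplicate.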

[4] = molecular target: Metabotropic glutamate receptor 2 (Rattus norvegicus, UniProt P31421); assay: Effect on Metabotropic glutamate receptor 2
Summary of the method: (§2)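 Stably transfected CHO cells grown in DMEM with 2 mM glutamine, 1% proline and 10% dialyzed FCS, at 37 °C in 5% CO2. Cells seeded 2 days before assay. Ligand tested at 1 mM, both alone and with 30 μM (S)-Glu. Each experiment run at least twice in triplicate.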

[5] = molecular target: Metabotropic glutamate receptor 5 (Rattus norvegicus, UniProt P31424); assay: Effect on Metabotropic glutamate receptor 5; summary of the method: as §2
[6] = molecular target: Metabotropic glutamate receptor 7 (Rattus norvegicus, UniProt P35400); assay: Effect on Metabotropic glutamate receptor 7
Summary of the method: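 mGlu7-expressing CHO cells run in the forskolin (10 μM)/IBMX (1 mM) cAMP assay for 10 min, with cAMP measured by RIA as percent inhibition. Test ligand at 10 mM. For antagonism, 20 min preincubation, then ligand plus 1 mM (S)-AP4 as the agonist. Run at least twice in triplicate.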

[7] = molecular target: Metabotropic glutamate receptor 3 (Rattus norvegicus, UniProt P31422); assay: Effect on Metabotropic glutamate receptor 3; summary of the method: as §1
Glutamate NMDA receptor = assay: Inhibitory activity against N-methyl-D-aspartate glutamate receptor; format: protein-complex assay

Chain of Metabotropic glutamate receptor 7 (P35400 whole entry): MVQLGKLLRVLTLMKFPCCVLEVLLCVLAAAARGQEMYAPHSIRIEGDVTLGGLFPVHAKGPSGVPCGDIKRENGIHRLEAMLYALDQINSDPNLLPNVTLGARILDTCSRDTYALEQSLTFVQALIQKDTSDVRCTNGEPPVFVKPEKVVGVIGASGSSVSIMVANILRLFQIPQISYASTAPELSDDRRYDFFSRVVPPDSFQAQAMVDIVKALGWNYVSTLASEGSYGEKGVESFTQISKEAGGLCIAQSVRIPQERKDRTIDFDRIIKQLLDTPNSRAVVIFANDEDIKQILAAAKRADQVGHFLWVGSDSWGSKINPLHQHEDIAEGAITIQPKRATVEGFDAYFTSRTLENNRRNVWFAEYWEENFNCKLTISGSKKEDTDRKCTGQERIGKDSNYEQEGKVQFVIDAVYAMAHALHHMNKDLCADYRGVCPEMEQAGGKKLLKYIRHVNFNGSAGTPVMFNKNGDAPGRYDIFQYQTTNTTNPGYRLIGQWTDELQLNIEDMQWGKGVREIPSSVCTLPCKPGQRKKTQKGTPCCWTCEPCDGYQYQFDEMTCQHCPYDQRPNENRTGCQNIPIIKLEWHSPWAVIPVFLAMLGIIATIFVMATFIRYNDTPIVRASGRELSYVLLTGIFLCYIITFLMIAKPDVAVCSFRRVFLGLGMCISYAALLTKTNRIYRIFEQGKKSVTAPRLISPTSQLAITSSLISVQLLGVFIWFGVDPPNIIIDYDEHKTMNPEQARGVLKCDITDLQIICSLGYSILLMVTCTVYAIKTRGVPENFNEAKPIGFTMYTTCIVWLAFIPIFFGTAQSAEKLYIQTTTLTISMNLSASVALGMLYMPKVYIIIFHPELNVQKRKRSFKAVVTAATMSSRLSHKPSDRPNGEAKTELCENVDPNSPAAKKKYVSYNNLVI
Chain of Metabotropic glutamate receptor 5 (P31424 whole entry): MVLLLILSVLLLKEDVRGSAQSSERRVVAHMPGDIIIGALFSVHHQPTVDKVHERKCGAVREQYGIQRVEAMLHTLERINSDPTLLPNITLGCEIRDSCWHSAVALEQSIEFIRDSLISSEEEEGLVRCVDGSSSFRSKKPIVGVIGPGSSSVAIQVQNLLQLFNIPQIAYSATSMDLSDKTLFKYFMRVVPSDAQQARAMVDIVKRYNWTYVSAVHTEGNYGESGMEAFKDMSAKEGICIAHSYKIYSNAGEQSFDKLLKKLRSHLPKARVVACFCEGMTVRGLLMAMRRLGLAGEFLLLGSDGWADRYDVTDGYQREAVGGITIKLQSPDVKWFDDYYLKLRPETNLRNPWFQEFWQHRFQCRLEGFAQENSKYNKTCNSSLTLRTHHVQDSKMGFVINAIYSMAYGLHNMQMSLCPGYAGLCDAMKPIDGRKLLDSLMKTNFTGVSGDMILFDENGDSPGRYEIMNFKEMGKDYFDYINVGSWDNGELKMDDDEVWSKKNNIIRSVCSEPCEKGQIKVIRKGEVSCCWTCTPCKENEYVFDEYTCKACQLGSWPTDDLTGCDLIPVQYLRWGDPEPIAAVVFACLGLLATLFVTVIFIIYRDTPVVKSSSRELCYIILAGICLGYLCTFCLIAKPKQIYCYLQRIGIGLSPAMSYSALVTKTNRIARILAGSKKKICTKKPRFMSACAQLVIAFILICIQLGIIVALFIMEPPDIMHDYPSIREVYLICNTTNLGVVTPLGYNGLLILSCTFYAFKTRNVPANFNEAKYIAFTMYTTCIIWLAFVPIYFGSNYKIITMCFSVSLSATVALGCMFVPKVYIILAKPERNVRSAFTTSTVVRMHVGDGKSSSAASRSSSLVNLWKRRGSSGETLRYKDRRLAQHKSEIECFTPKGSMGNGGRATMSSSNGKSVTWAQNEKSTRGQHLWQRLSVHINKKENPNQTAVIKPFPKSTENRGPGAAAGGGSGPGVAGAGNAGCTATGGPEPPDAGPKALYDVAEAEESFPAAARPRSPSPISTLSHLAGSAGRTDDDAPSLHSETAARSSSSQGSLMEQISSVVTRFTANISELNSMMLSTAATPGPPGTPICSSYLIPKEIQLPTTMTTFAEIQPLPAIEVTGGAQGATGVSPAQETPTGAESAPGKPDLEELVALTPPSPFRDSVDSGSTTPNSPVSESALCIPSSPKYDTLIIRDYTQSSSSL
Chain of Metabotropic glutamate receptor 6 (P35349 whole entry): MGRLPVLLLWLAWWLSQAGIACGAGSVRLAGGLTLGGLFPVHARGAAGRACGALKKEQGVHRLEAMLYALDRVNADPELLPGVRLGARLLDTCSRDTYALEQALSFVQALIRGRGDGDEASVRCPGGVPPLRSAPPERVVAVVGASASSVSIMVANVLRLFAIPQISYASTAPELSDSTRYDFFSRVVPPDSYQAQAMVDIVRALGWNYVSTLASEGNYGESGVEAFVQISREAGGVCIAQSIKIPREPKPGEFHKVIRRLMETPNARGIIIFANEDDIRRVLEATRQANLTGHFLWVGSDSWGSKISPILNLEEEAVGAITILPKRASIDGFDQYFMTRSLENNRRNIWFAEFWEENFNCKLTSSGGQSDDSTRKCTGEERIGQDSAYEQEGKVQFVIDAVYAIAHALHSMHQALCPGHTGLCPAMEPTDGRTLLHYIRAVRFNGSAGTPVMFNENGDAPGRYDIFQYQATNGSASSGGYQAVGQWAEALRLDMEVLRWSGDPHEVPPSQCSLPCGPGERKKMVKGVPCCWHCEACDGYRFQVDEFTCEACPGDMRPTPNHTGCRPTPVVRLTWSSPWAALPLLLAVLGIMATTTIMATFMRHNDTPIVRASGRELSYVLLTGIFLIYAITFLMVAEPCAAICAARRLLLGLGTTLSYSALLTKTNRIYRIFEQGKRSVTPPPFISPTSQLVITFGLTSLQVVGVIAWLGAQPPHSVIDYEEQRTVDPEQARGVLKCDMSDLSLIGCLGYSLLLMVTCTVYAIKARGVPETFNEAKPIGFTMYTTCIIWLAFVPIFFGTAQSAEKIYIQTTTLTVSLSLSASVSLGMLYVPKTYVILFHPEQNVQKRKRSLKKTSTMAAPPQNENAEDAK
Chain of Metabotropic glutamate receptor 3 (P31422 whole entry): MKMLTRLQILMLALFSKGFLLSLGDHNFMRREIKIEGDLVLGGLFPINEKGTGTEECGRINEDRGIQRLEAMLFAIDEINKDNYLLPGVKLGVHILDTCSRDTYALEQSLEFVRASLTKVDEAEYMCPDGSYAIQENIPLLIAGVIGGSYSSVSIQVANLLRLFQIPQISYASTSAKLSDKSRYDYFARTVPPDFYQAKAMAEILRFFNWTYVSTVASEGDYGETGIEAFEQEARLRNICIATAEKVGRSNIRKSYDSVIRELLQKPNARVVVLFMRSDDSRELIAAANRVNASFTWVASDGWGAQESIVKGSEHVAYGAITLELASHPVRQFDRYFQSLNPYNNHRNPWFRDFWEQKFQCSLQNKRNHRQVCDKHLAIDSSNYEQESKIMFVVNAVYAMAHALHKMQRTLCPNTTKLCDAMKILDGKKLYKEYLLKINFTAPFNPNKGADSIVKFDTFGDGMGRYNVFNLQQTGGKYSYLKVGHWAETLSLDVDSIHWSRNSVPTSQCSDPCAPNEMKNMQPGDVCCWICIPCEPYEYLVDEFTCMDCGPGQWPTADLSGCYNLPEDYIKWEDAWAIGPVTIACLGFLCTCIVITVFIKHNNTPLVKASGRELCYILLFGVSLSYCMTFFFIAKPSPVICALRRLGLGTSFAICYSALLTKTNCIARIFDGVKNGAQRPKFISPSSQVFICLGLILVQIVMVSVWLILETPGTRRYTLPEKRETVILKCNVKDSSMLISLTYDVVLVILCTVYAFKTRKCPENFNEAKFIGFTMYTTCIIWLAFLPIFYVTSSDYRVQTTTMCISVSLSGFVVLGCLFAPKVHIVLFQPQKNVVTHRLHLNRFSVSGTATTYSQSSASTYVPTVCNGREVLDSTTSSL
Chain of Metabotropic glutamate receptor 2 (P31421 whole entry): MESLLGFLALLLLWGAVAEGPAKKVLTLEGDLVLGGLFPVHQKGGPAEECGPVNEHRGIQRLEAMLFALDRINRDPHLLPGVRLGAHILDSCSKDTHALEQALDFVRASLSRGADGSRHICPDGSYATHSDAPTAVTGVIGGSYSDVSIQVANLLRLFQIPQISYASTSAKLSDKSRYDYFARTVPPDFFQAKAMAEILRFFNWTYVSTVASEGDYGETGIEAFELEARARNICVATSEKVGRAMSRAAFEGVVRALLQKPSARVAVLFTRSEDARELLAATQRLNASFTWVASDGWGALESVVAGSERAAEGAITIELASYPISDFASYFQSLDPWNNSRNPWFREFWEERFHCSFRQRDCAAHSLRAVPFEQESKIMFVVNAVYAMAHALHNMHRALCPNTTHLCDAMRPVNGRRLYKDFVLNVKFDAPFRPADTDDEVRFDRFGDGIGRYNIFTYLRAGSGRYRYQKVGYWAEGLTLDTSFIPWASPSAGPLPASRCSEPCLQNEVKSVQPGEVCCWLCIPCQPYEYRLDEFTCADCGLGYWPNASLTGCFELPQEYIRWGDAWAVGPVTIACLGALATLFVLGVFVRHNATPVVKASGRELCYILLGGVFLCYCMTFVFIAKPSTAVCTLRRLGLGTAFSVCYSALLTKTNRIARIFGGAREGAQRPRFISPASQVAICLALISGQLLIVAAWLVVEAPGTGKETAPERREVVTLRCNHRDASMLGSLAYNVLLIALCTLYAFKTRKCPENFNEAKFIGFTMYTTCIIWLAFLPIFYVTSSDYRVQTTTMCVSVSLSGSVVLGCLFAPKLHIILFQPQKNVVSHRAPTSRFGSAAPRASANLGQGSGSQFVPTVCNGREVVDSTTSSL

SMILES	EC50 [1]	EC50 [2]	EC50 [3]	EC50 [4]	EC50 [5]	EC50 [6]	EC50 [7]	IC50 (Glutamate NMDA receptor)
N[C@@H](CCCC(=O)O)C(=O)O [(S)-2-AMINOADIPIC ACID]	140 µM	> 3000 µM	> 1000 µM	35 µM	–	–	–	–
Cc1o[nH]c(=O)c1CC[C@@H](N)C(=O)O	> 1000 µM	> 1000 µM	> 1000 µM	> 1000 µM	> 1000 µM	> 5000 µM	> 1000 µM	131 µM
Cc1onc(O)c1CC[C@H](N)C(=O)O	58 µM	> 1000 µM	> 1000 µM	> 1000 µM	> 1000 µM	> 5000 µM	> 1000 µM	–
N[C@H](CCC(=O)O)C(=O)O [D-GLUTAMATE]	–	12 µM	–	–	–	5400 µM	9 µM	–
N[C@@H](CCP(=O)(O)O)C(=O)O	0.57 µM	0.91 µM	1000 µM	1000 µM	> 1000 µM	252 µM	–	–
N[C@H](CCCC(=O)O)C(=O)O	> 1000 µM	–	> 1000 µM	> 1000 µM	–	–	–	–
Cc1onc(O)c1CCC(N)C(=O)O (stereo not given)	82 µM	> 3000 µM	> 1000 µM	> 1000 µM	–	–	–	–
